Screening data (PubChem)
NR1D1 modulator: modulators of Rev-erb alpha DNA binding, primary screen, biochemical, FITC-DNA, fluorescence polarization, uHTS; Nuclear receptor subfamily 1 group D member 1 (Homo sapiens), P20393; Rev-erbα–FITC-DNA binding, 90 min; activity, % at 10 µM; 0.79% of 370,000 active;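 active = activity above about 14%, limit read from the data; passing the limit was not always enough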;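 also: 0% = DMSO wells with 35 nM protein and 100% = DMSO wells with 750 nM protein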
PG9 binder: binders of HIV-1 gp120 antibody PG9, primary screen, biochemical, TR-FRET; TR-FRET gp120-PG9 antibody binding; AID 624416, 2012; 0.43% of 360,000 active; inhibition, % at 6.7 µM; in the data active = inhibition above about 8.5%
NR2E3 ag-1: inhibitors of NR2E3-RetCOR corepressor binding, primary screen, NR2E3 agonist project, biochemical, TR-FRET, GST-NR2E3, biotin-RetCOR. Photoreceptor-specific nuclear receptor (Homo sapiens), Q9Y5X4. 1536-well. inhibition of corepressor binding, % at 4.78 µM. 0.12% of 320,000 active. AID 2300, 2010;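 active = percent inhibition above the cutoff of mean plus 3 SD of all tested compounds, set per screening campaign, cut at about 20% in these data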;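 also: 0% = DMSO wells and 100% = biotin wells as full block of FRET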
Target sequence (Q9Y5X4 whole entry, looked up): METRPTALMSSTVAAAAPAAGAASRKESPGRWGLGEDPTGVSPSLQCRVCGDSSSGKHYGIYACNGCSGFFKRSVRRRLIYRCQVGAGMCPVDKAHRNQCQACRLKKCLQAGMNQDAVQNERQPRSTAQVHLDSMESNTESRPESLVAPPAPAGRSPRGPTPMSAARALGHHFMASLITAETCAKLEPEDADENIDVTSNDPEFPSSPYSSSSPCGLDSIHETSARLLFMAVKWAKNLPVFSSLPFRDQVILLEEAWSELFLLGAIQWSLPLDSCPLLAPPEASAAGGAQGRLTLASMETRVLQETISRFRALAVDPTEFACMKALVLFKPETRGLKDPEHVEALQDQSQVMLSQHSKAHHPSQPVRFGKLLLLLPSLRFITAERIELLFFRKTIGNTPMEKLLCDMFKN
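System: GST-NR2E3 and biotin-RetCOR proteins; probe or stimulus: 7 nM biotin-RetCOR; doses: compound at 4.8 µM, single dose; schedule: Compound–protein incubation for 5 h at 4 °C; detection: time-resolved FRET; read-out: percent inhibition; controls: biotin wells as high control, 0.6% DMSO wells as low control; format: 1536-well plates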
NR2E3 ag-2: NR2E3 agonists in two-hybrid cells, primary screen, cell-based, luminescence, CHO-S, Gal4-NCOR/VP16-NR2E3. luciferase. inhibition of corepressor binding, % at 3.98 µM. Photoreceptor-specific nuclear receptor (Homo sapiens), Q9Y5X4. 0.35% of 360,000 active;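 active = inhibition above the mean of all tested compounds plus 3 SD, cut at about 70% in these data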;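 also: 0% = DMSO with NR2E3 transfected cells and 100% = cells lacking NR2E3 construct; higher means lower luciferase signal from less NR2E3 corepressor binding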
NR2E3 ag confirm: NR2E3 agonist confirmation in cells, cell-based, luminescence, CHO-S two-hybrid. shares compounds with NR2E3 ag-2. CHO-S mammalian two-hybrid NR2E3-NCOR, luciferase luminescence. inhibition, % at 3.98 µM. 51% of 2,300 active. AID 624378, 2012;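 active = average inhibition above a cutoff equal to the mean inhibition of all tested compounds plus one SD, cut at about 70% in these data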;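 also: 0% = DMSO in NR2E3 cells and 100% = DMSO in cells lacking NR2E3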
GAL4-VP16 luc: GAL4-VP16 reporter modulators, confirmation, counter-screen for NR2E3 agonist project, cell-based, luminescence, CHO-S, high throughput; shares compounds with NR2E3 ag-2; CHO-S GAL4-VP16 luciferase reporter; inhibition, % at 3.98 µM; 29% of 2,300 active;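 active = mean inhibition above a cutoff equal to the average over all tested compounds plus one standard deviation, cut at about 70% in these data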;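 also: luciferase from a UAS reporter driven by GAL4-VP16 transactivation; 0% = DMSO with VP16-transfected cells and 100% = DMSO with cells lacking VP16; higher means less reporter light so more repression of VP16 activity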
* = called active by the depositor; . = not tested or not shown. Hits are enriched below; roughly 1.4% of the tested compounds scored in any of these assays.

SMILES	NR1D1 modulator	PG9 binder	NR2E3 ag-1	NR2E3 ag-2	NR2E3 ag confirm	GAL4-VP16 luc
O=C(CSc1nncn1-c1cccnc1)N(c1ccccc1)c1ccccc1	-5.0	-1.3	0.8	-20.5	.	.
CCn1c(SCC(=O)N(C)C2CCS(=O)(=O)C2)nnc1-c1ccccc1 (centres undefined)	-5.9	1.2	2.0	-10.0	.	.
CC1=NN(C(N)=S)C(=O)C1N=Nc1ccccc1C (centres undefined)	16.6	-1.5	-5.2	73.7*	-1.7	-34.6
C(=NN1CCCCCC1)c1ccc2ccccc2n1	-4.2	-1.8	.	94.9*	86.2*	67.7
C=CCn1c(SCC(=O)Nc2sccc2C(N)=O)nc2sc(CC)cc2c1=O	-1.7	1.4	1.8	58.9	62.1	56.5
CC(=O)Nc1ccc(S(=O)(=O)Nc2ccc3c(c2)CCC3)cc1	-1.0	-1.0	4.4	51.3	21.9	28.6
COCCNC(=O)C1(C)CCCN(Cc2sc(C)nc2C)C1 (centres undefined)	6.2	0.9	.	-14.9	.	.
CCCCOC(=O)c1[nH]c2c(c1C)C(=O)CC(c1cc(OC)c(OC)c(OC)c1)C2 (centres undefined)	1.3	-0.1	1.2	89.3*	84.4*	60.9
CS(=O)(=O)N1CCc2cc(S(=O)(=O)Nc3ccc4c(c3)OCCO4)ccc21	-3.9	-0.1	0.2	52.6	43.9	33.1
COC(=O)c1cn(-c2ccccc2)nc1-c1ccc(OC)c(OC)c1	5.5	1.1	-1.2	-1.8	.	.
COc1ccc(C(=O)n2cnc(N)n2)cc1	-2.6	0.4	-2.6	-6.2	.	.
COc1ccc(CNC(=O)c2cccc3c(-c4cnn(C)c4)coc23)cc1OC	11.4	-0.2	.	62.9	41.1	34.2
Cc1ccccc1Oc1nc(-c2ccccn2)nc2ccccc12	5.7	-0.3	-2.2	65.9	26.6	29.3
CC(=O)N1c2ccc(S(=O)(=O)N3CCC(C(=O)Nc4cccc(C)n4)CC3)cc2CC1C (centres undefined)	-2.1	-2.0	-3.8	49.7	17.9	5.5
Cc1ccc(S(=O)(=O)N2[C@@H](c3ccc(Cl)cc3)C(C(=O)O)=CC[C@H]2c2ccc(Cl)cc2)cc1	2.7	1.4	-1.2	61.8	24.2	22.1
O=C(NC(=O)N1CCN(c2cccc(Cl)c2)CC1)c1ccc(Cl)cc1	-0.1	-0.5	0.4	79.9*	95.2*	54.4
Cc1cc(C)n(-c2nc3ccccc3nc2N2CCC(C)CC2)n1	-3.6	0.7	5.1	-0.5	.	.
CC1CN(C(=O)c2cc(S(=O)(=O)N3CCN(c4ccccc4)CC3)ccc2Cl)CC(C)O1 (centres undefined)	-7.0	0.5	-1.5	9.9	.	.
O=C(CN1C(=O)c2ccccc2S1(=O)=O)c1ccc2c(c1)OCCO2	0.5	0.4	1.6	69.1	84.8*	66.4
CCSc1nsc(NC(=O)Nc2ccccc2F)n1	-7.0	-1.8	-5.9	-175.2	.	.
O=C(Cc1ccc(NS(=O)(=O)c2ccc(F)cc2)cc1)NCc1ccccc1	-4.9	-0.1	-1.2	-7.5	.	.
N#Cc1nc(-c2ccccc2Cl)oc1N1CCCCC1	0.4	-0.7	0.1	-53.5	.	.
CC(C)c1ccc(CC(=O)N2CCC2(C)C(=O)Nc2cccc(C#N)c2)cc1 (centres undefined)	-0.3	-0.2	.	52.5	17.1	29.5
C[C@@H]1CN([C@H](C)CO)C(=O)CCCn2cc(nn2)CO[C@H]1CN(C)S(=O)(=O)c1ccc(Cl)cc1	-5.2	0.2	.	.	.	.
NC(=O)C(c1ccc(Cl)cc1)c1ccc(Sc2ccc(Cl)cc2)nn1 (centres undefined)	-0.1	1.9	6.4	64.6	87.2*	70.6
SMILES	NR1D1 modulator	PG9 binder	NR2E3 ag-1	NR2E3 ag-2	NR2E3 ag confirm	GAL4-VP16 luc
Cc1cccc(C)c1NC(=O)CCCSc1nnnn1C	-4.2	-2.0	0.3	-17.1	.	.
O=C(CCCN1C(=O)/C(=C/c2ccccc2Cl)SC1=S)NCCCN1CCOCC1	-6.6	-3.0	2.1	77.7*	-18.3	63.0
CN(c1ccccc1)S(=O)(=O)c1cccc(NC(=O)CSc2nncs2)c1	-3.0	1.8	2.6	69.9	65.7	76.0*
COc1ccc2c(c1)C=C(CN1CCC(CO)(CCc3ccccc3)CC1)CO2	-0.3	-0.2	2.6	-14.3	.	.
Cc1ccc([C@H]2C(C(=O)O)=CC[C@@H](c3ccc(Cl)c(Cl)c3)N2S(=O)(=O)c2ccc(C)cc2)cc1	-9.1	-1.6	.	66.6	37.3	26.8
CC(=O)c1ccc(NC(=O)c2ccc(S(=O)(=O)N3CCCC3)cc2)cc1	3.6	-2.6	0.9	-3.4	.	.
Cc1ccc(SCC(=O)Nc2cc(C)on2)cc1	7.1	0.7	-3.0	-31.5	.	.
O=C(CCCN1C(=O)/C(=C/c2ccccc2Cl)SC1=S)NNC(=O)c1ccncc1	2.7	-0.3	4.2	56.0	-44.8	54.1
Cc1cc(N2CCC(C)CC2)nc(-n2nc(C)cc2C)n1	1.4	-1.6	2.3	94.0*	-2.2	10.8
COc1ccc(S(=O)(=O)N2CCCCC2)cc1NC(=S)Nc1cccc(Cl)c1C	4.3	-1.0	-0.7	80.5*	88.8*	-21.8
OC[C@@H]1CN(Cc2ccc(F)cc2)C[C@H](n2cnc3c(Nc4ccccc4)ncnc32)O1	-0.8	-0.8	.	-50.4	.	.
Cc1ccc(Nc2nc(NCC3CC3)nc3ccsc23)c(C)c1	-0.4	1.2	.	-2.5	.	.
Cc1cc(N2CCN(C(=O)c3cccs3)CC2)c(F)cc1[N+](=O)[O-]	-3.4	-0.6	3.0	79.0*	82.3*	65.9
Cc1cc(=O)[nH]c(N/N=C/c2c(C)nn(-c3ccc(F)cc3)c2Cl)n1	6.4	-1.7	4.7	-6.6	.	.
COCC(=O)Nc1c(C(=O)Nc2ccccc2OC)oc2ccccc12	23.3	1.1	1.4	2.2	.	.
COc1ccc(Cc2nc3ccccc3n2CC(=O)N/N=C/c2ccc(O)cc2)cc1OC	-3.4	-1.8	-1.7	-14.8	.	.
COc1ccc(NC(=O)CNC(=O)Cc2cccc3ccccc23)cc1	4.2	-2.6	.	-10.2	.	.
CC(C)C1C(=O)N(Cc2cn(CCC3OCCO3)nn2)CCS(=O)(=O)N1Cc1ccc(-c2ccc(Cl)c(Cl)c2)cc1 (centres undefined)	-0.9	-0.3	.	22.8	.	.
